Results on 14 compounds are retold here after ChEMBL document CHEMBL1124897, “(1-Pyrenylmethyl)amino alcohols, a new class of antitumor DNA intercalators. Discovery and initial amine side chain structure-activity studies” (1990).

What all share (format): functional, Mus musculus
In assay [1] the test system is P388. Put plainly: In vivo antitumor activity against murine lymphocytic leukemia P388 measured as percent increase in life span. The procedure, abridged: (§1)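 Male CD2-F1 mice (20 ± 3 g) implanted ip with 1 × 10^6 viable P388 cells on day 0. Drug given ip as aqueous suspension or solution in 0.9% NaCl or 5% dextrose on days 1, 5 and 9, dosed per body weight in mg/kg. Several dose levels bracketing the LD20 were tested, six mice per dose. Deaths before the control median day of death were counted as drug toxicity.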

The subject of assay [2] is P388. Briefly: In vivo antitumor activity against murine lymphocytic leukemia P388 measured as lethal dose […]. Also noted: unit: mg/kg. The procedure, abridged: as §1
The subject of assay [3] is P388. Briefly: In vivo antitumor activity against murine lymphocytic leukemia P388 measured as optimal dose. The procedure, abridged: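 Male CD2-F1 mice (20 ± 3 g) implanted ip with 1 × 10^6 viable P388 cells on day 0. Compound given ip as aqueous suspension or solution in 0.9% NaCl or 5% dextrose on days 1, 5 and 9, dosed per mg/kg body weight. Several doses bracketing LD20 were tested, six mice per dose. %ILS was calculated from median day of death of treated versus control mice. Values are optimal from at least two experiments.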

For `CCOCC(CO)(CO)NCc1ccc2ccc3cccc4ccc1c2c34.Cl`, in the assay on P388 [1], the ILS stood at 30%. Besides, in the assay with P388 [2], the LD20 was 225. Also, in the assay with P388 [3], the Optimal dose stood at 168 mg/kg.

On to `Cl.OCC(CO)(CO)NCc1ccc2ccc3cccc4ccc1c2c34`, for which, in the assay on P388 [1], the ILS is given as 90%. In the assay on P388 [2], the LD20 was found to be 215. In addition, the Optimal dose in the assay with P388 [3] worked out at 198 mg/kg.

For `CC(O)C(C)(CO)NCc1ccc2ccc3cccc4ccc1c2c34.Cl` (configuration not stated), the ILS in the assay on P388 [1] was 77%. In the assay on P388 [2], this compound displayed an LD20 of 125. The compound further showed an Optimal dose with P388 [3] of 125 mg/kg.

On to `CC(C)C(CO)NCc1ccc2ccc3cccc4ccc1c2c34.Cl` (configuration not stated), for which, in the assay on P388 [1], the ILS came to 27%. This compound yielded an LD20 in the assay on P388 [2] of 450. The Optimal dose in the assay with P388 [3] worked out at 200 mg/kg.

For `CC(O)CNCc1ccc2ccc3cccc4ccc1c2c34.Cl` (configuration not stated), the ILS in the assay on P388 [1] turned out to be 28%. In the assay on P388 [2], the LD20 is reported as 600. For the same compound, the Optimal dose with P388 [3] is 300 mg/kg.

`COCC(C)(CO)NCc1ccc2ccc3cccc4ccc1c2c34` (configuration not stated): the ILS in the assay with P388 [1] stood at 30%. Also, in the assay with P388 [2], the LD20 was 135. For the same compound, in the assay on P388 [3], the Optimal dose came to 180 mg/kg.

For the compound `CC(CO)NCc1ccc2ccc3cccc4ccc1c2c34.Cl` (configuration not stated), the ILS in the assay with P388 [1] is 25%. In the assay on P388 [2], the LD20 was 600. This compound also returned an Optimal dose in the assay with P388 [3] of 220 mg/kg.

On to `CC(C)C(CO)(CO)NCc1ccc2ccc3cccc4ccc1c2c34.Cl`, for which the ILS with P388 [1] is 55%. Besides, in the assay with P388 [2], the LD20 is on record as 300. In the assay with P388 [3], this compound returned an Optimal dose of 450 mg/kg.

In the assay with P388 [1], `Cl.c1cc2ccc3ccc(CNCCCN4CCOCC4)c4ccc(c1)c2c34` yielded an ILS of 20%. The compound also had an LD20 with P388 [2] of 150. In addition, the Optimal dose with P388 [3] turned out to be 150 mg/kg.

Consider `CCC(CO)(CO)NCc1ccc2ccc3cccc4ccc1c2c34.Cl`, for which the ILS with P388 [1] is given as 140%. Further, in the assay on P388 [2], the LD20 was found to be 340. For the same compound, in the assay with P388 [3], the Optimal dose came to 303 mg/kg.

In the assay on P388 [1], `CC(=O)OCC(COC(C)=O)(COC(C)=O)NCc1ccc2ccc3cccc4ccc1c2c34` registered an ILS of 30%. For the same compound, in the assay with P388 [2], the LD20 was found to be 500. In the assay with P388 [3], this compound registered an Optimal dose of 315 mg/kg.

Turning to `OCC1OC(O)C(NCc2ccc3ccc4cccc5ccc2c3c45)C(O)C1O` (configuration not stated), in the assay on P388 [1], the ILS is recorded as 20%. Moreover, in the assay with P388 [2], the LD20 is on record as 400. Moreover, the Optimal dose in the assay with P388 [3] was 450 mg/kg.

`CC(C)(CO)NCc1ccc2ccc3cccc4ccc1c2c34.Cl`: the ILS in the assay on P388 [1] is given as 45%. This compound registered an LD20 with P388 [2] of 450. The compound also showed an Optimal dose in the assay on P388 [3] of 250 mg/kg.

For `CCC(CO)NCc1ccc2ccc3cccc4ccc1c2c34.Cl` (configuration not stated), the ILS in the assay with P388 [1] was 25%. Also, the LD20 in the assay on P388 [2] is 450. Moreover, the Optimal dose with P388 [3] came out at 366 mg/kg.

As a reminder, the ILS is the gain in survival time of treated over control animals, in per cent.
